Here are results for 1 molecule from article PMC9579399 (Clinical and Translational Science, 2022).

The data set concerns healthy Chinese male subjects. The data set is described as follows: Safety evaluation. The data set is classed as in vivo, human. Particulars: n = 49 per group. Summed up: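 AEs recorded throughout the study by investigators, including laboratory tests (hematology, biochemistry, urinalysis), vital signs, physical exams, 12-lead ECG and injection site reactions. Subjects with AEs followed until return to normal or baseline. Incidence calculated as subjects with at least one AE divided by total subjects.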

In the case of `CCCCCCCCCCCCCCCC(=O)N[C@@H](CCC(=O)NCCCC[C@H](NC(=O)[C@H](C)NC(=O)[C@H](C)NC(=O)[C@H](CCC(N)=O)NC(=O)CNC(=O)[C@H](CCC(=O)O)NC(=O)[C@H](CC(C)C)NC(=O)[C@H](Cc1ccc(O)cc1)NC(=O)[C@H](CO)NC(=O)[C@H](CO)NC(=O)[C@@H](NC(=O)[C@H](CC(=O)O)NC(=O)[C@H](CO)NC(=O)[C@@H](NC(=O)[C@H](Cc1ccccc1)NC(=O)[C@@H](NC(=O)CNC(=O)[C@H](CCC(=O)O)NC(=O)[C@H](C)NC(=O)[C@@H](N)Cc1cnc[nH]1)[C@@H](C)O)[C@@H](C)O)C(C)C)C(=O)N[C@@H](CCC(=O)O)C(=O)N[C@@H](Cc1ccccc1)C(=O)N[C@H](C(=O)N[C@@H](C)C(=O)N[C@@H](Cc1c[nH]c2ccccc12)C(=O)N[C@@H](CC(C)C)C(=O)N[C@H](C(=O)N[C@@H](CCCNC(=N)N)C(=O)NCC(=O)N[C@@H](CCCNC(=N)N)C(=O)NCC(=O)O)C(C)C)[C@@H](C)CC)C(=O)O` [Victoza, Liraglutide], the “incidence of AEs” value (percentage of subjects with at least one AE) came to 32.7%. Further, the “incidence of TRAEs” value (percentage of subjects with at least one TRAE) is reported as 24.5%. For the same molecule, for the setting “single 0.6 mg s.c.”, the “Number of events (AEs)” value is 19 and the “Number of events (TRAEs)” value worked out at 12.
